# Results published in ChEMBL document CHEMBL1255196, “Radiosensitization of cancer cells by hydroxychalcones” (2010).
# Calls of active or inactive are those of the source. No cut-off for these calls is given here.
# Assays:
# [1] = system: HT-29; experiment: Phototoxicity against human HT-29 cells at 10 uM irradiated with 4 Gy/min; type: functional, cell-based
# [2] = system: HT-29; experiment: Cytotoxicity against human HT-29 cells assessed as plating efficiency at 10 uM; type: functional
# Method in brief: (§1)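 Colony formation assay of HT-29 cells exposed to drug or DMSO for 2 hr. Plating efficiency defined non-toxic concentrations, meaning plating efficiency above 80%. After 10 to 14 days colonies were fixed in 3:1 methanol/acetic acid for 15 min, stained with 0.5% crystal violet in methanol for 15 min, and counted to give percent survival.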
# [3] = system: HT-29; experiment: Induction in heat-induced cell killing in human HT-29 cells; type: functional, cell-based
# Method in brief: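 HT-29 cells were treated with drug or DMSO and heated at 41°C for 2 hr. Medium was then replaced and cells grown 10-14 days. Colonies were stained and counted. Four flasks per condition.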
# [4] = system: Nucleic Acid; experiment: Induction of Hsf1 DNA binding affinity in human HT-29 cells at 8 uM after 2 hrs; type: cell-based
# Method in brief: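 HT-29 cells were incubated with drug for 2 hr at 37°C (30 min is also stated for the treatment) and nuclear protein was extracted. Gel shift assay used a 32P-labelled rat Hsp70 heat shock element oligomer. Hsf1 identity was confirmed by antibody supershift.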
# [5] = system: HT-29; experiment: Cytotoxicity against human HT-29 cells assessed as plating efficiency at 25 uM; type: functional; method in brief: as §1
# [6] = system: HT-29; experiment: Cell cycle arrest in photoirradiated human HT-29 cells assessed as accumulation at subG0 phase after 48 hrs; type: functional, cell-based
# Method in brief: (§2)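 They were fixed by adding cold 70% ethanol, washed in PBS, and stained with propidium iodide plus RNase for 30-45 min at 37°C. Flow cytometry scored polyploidy and sub-G0 cells 48 hr after irradiation.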
# [7] = system: HT-29; experiment: Phototoxicity against human HT-29 cells assessed as polyploidy formation at 10 uM irradiated with 4 Gy/min; type: functional, cell-based; method in brief: as §2
# [8] = system: HT-29; experiment: Phototoxicity against human HT-29 cells irradiated with 2 Gy/min; type: functional, cell-based
Compound,Activity [1],Activity [2] [%],Activity [3],Activity [4],Activity [5] [%],Activity [6],Activity [7],Activity [8]
O=C(/C=C/c1ccccc1O)c1ccccc1O,Active,>80,Active,Active,,,,
O=C(/C=C/c1ccccc1)c1cc(O)ccc1O,Active,,,Active,>80,Active,Active,Dose-dependent effect
